Reference: publication PMC11489580 (Scientific Reports, 2024)

Key:
RAW 264.7 cells [1] = experiment: Apoptosis: caspase 3 cleavage; assay type: cell-based, murine; settings: RAW 264.7, 48 h, 15 µM (western blot, Annexin V)
Procedure, shortened: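 RAW 264.7 cells seeded at 50,000 cells/mL and co-treated 48 h with test compound plus CellEvent caspase-3/7 reagent, imaged every 4 h by IncuCyte. For the western blot and Annexin V: 48 h with 15 µM test compound or DMSO. Controls were staurosporin 1 µM ± QVD 10 µM for 4 h. Blots probed for caspase 3, PARP and β-actin. Annexin V-FITC/PI staining was read by flow cytometry as fold change vs DMSO.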

[2] = biological target: His-tagged rM1M2 HuR protein / 5'-Bi-TNF ARE probe (Homo sapiens, UniProt Q15717); experiment: Homogeneous Time-Resolved Fluorescence; assay type: binding
Sequence of His-tagged rM1M2 HuR protein / 5'-Bi-TNF ARE probe (Q15717 20-186 limits assumed): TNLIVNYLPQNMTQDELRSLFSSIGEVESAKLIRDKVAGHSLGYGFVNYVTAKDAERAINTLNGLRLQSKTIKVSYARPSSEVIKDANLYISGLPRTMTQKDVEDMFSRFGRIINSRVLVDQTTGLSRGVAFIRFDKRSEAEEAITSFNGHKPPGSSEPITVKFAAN
Procedure, shortened: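 His-tagged HuR M1M2 (20 nM) incubated with a biotinylated 26-nt TNF ARE RNA probe (50 nM), donor/acceptor beads and test compound (0.01–100 µM); DMSO control; protein hook point determined beforehand. HTRF signal was normalised to DMSO and fitted by nonlinear regression with a one-site model to give IC50. Mean ± s.d. of three independent experiments.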

RAW 264.7 cells [3] = experiment: Real-time cell proliferation by Incucyte; assay type: cell-based, murine; settings: RAW 264.7, 72 h
Procedure, shortened: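 Growth curves were recorded by live-cell IncuCyte imaging of RAW 264.7 cells treated with test compounds over 72 h, and analysed in IncuCyte. Mean ± s.d. of three independent experiments.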

[4] = system: LPS-stimulated RAW264.7 cells; experiment: Cxcl10 secretion by ELISA; assay type: cell-based, murine; settings: co-treatment LPS 1 µg/mL and TM 10 µM, 6 h
Procedure, shortened: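 RAW264.7 seeded at 200.000 cells/mL and given LPS 1 µg/mL. Test compound (10 µM) or DMSO was either co-added for 6 h, or added after 2 h of LPS for a further 4 h. Supernatant was diluted 1:2 for mouse CXCL10 sandwich ELISA (TMB, 605 nm). pg/mL was normalised to crystal violet cell counts and expressed as % of LPS + DMSO; mean ± s.d., three independent experiments.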

[5] = system: RAW264.7 murine macrophages; experiment: OZblue cell viability assay; assay type: cell-based; settings: Mus musculus, RAW264.7, 48 h, read-out: IC50 cell viability
Procedure, shortened: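 RAW264.7 murine macrophages exposed for 48 h to test compound at 1 to 50 µM. Viability was read with the OZblue reagent and IC50 taken from the concentration–response. Mean ± s.d. of three independent experiments.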

[6] = Kinetic solubility by LC-MS in PBS with DMSO; assay type: physicochemical; settings: 20% DMSO
[7] = system: LPS-stimulated RAW264.7 cells; experiment: qRT-PCR of LPS-induced genes; assay type: cell-based, murine; settings: co-treatment LPS 1 µg/mL and TM 10 µM, 6 h
[8] = biological target: rM1M2_HuR (first two RRM domains of human HuR) / 5'-DY681-labeled AU-rich RNA probe (Homo sapiens, UniProt Q15717); experiment: RNA Electrophoretic Mobility Shift Assay; assay type: binding
Sequence of rM1M2_HuR (first two RRM domains of human HuR) / 5'-DY681-labeled AU-rich RNA probe (Q15717 20-186 limits assumed): as above
Procedure, shortened: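 Human HuR RRM1-2 (rM1M2) was expressed in E. coli BL21. Protein (3.7 nM) was incubated 20 min with 1 nM 5′-DY681-labelled 26-nt AU-rich RNA and DMSO or test compound (15 µM screen; 0.01–25 µM dose–response). Samples ran on 4% native polyacrylamide at 80 V, 1.5 h, and were scanned for DY681. IC50 came from titration curves of band quantification.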

RAW 264.7 cells [9] = experiment: Cell cycle analysis, propidium iodide FACS; assay type: cell-based, murine; settings: 2 / TM7n and 5 / TM11 at 10 µM and 20 µM, respectively, 48 h
Procedure, shortened: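 RAW 264.7 cells seeded at 250.000 cells/mL and exposed to test compound for 48 h, then fixed in 70% ethanol and stained with propidium iodide for flow cytometry. Controls were serum-free starvation for 24 h (G0/G1 block) and nocodazole for 2 h (G2/M block). Mean ± s.d. of three independent experiments.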

IC50 [2] | solubility relative to 2 / TM7n or 1 / TM6a [6] | IC50 [8] | inhibitory effect on HuR-RNA complex formation (REMSA screen) ([8]; TMs at 15 µM, 3.7 nM rM1M2_HuR, 1 nM RNA probe) | SMILES | activation of apoptosis (caspase 3, PARP cleavage, Annexin V) (RAW 264.7 cells [1]) | proliferation rate (real-time growth) (RAW 264.7 cells [3]) | Cxcl10 level in supernatant [4] | IC50 [5] | expression of LPS-induced readout genes (Cxcl10, Fas, Nos2, Il1β) [7] | cell cycle distribution (RAW 264.7 cells [9])
– | – | – | – | Cc1occ2c1C(=O)c1c(O)ccc(O)c1C2 [MS-444, reference compound] | absence of apoptotic effect | – | – | – | – | –
680 nM | ten times more soluble | 770 nM | greatest inhibitory effect | O=C1C=Cc2c(c(-c3ccco3)cn2S(=O)(=O)c2ccccc2)C1=O [5 / TM11, 3-(furan-2-yl)-1-(phenylsulfonyl)-1 H-indole-4,5-dione] | did not observe the activation of the apoptotic machinery | dose-dependent decrease in proliferation rate | downregulation of its level | 15000 nM | ability to counteract the effect of LPS stimulation | accumulation of the cells in the S and G2/M phases
